Reference: publication PMC5563391 (Investigational new drugs, 2015)

Experiments:
[1] = Phase 1 pharmacokinetics of ilorasertib in plasma; type: in vivo, human; details: for AUC(0-t) / half-life / AUC(0-inf): human, plasma, po; for half-life: 480 mg, t1/2, arm B, oral twice weekly
In short: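 Arm A patients took oral test compound once weekly, in the morning, on days 1, 8 and 15 of 28-day cycles, at 10–690 mg. Plasma was sampled intensively up to 72 h after dosing on days 1 and 15. Noncompartmental analysis gave Cmax, Tmax, t½, AUCt and AUC∞, plus dose-normalized values. Results are summarized by dose level as mean ± SD, with individual values where N=1.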

[2] = test system: patients with hematologic malignancies; test: Phase 1 safety and tolerability; type: in vivo
In short: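 Four arms each ran 28-day cycles: oral once weekly (A), oral twice weekly (B), oral once weekly with IV/SC azacitidine on days 1–7 (C), and IV once weekly (D). Dose escalation followed a modified continual reassessment method, with MTD defined as a 30% DLT rate by logistic regression. Toxicity was graded continuously by CTCAE v4.0, with labs, ECG, MUGA/echocardiogram and vital signs monitored.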

[3] = test system: peripheral blood mononuclear cells; test: Cell cycle analysis by flow cytometry; type: in vivo, human; details: arm A
In short: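 Adults with hematologic malignancies received oral test compound once weekly on days 1, 8 and 15 of 28-day cycles, at doses from 10 to 690 mg. Blood for pharmacodynamics was drawn alongside pharmacokinetic samples. Peripheral blood mononuclear cells were analysed by flow cytometry for the percentage of cells with 2N, 4N or >4N DNA. Only patients with enough cycling cells at baseline were evaluable.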

[4] = test system: placental growth factor (PlGF); test: Placental growth factor concentration, biomarker of VEGF receptor inhibition; type: in vivo, human; details: arm A
In short: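 Arm A patients received oral test compound once weekly on days 1, 8 and 15 of 28-day cycles, at 10–690 mg. At designated time points after the first dose, blood for PlGF measurement was collected together with pharmacokinetic samples. The change from baseline in PlGF was assessed against dose.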

[5] = test system: patients with advanced hematologic malignancies; test: Clinical response; type: in vivo, human
In short: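 Patients received the test compound in one of four arms, each on a 28-day cycle. Arm A took it orally once weekly on days 1, 8 and 15, and arm B orally on days 1, 2, 8, 9, 15 and 16. Arm C added IV or SC azacitidine on days 1–7 to the once-weekly oral schedule. Arm D received it IV on days 1, 8 and 15. Response used revised International Working Group criteria, or NCCN guidelines for CML.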

Nc1ncc(-c2cnn(CCO)c2)c2scc(-c3ccc(NC(=O)Nc4cccc(F)c4)cc3)c12 [Ilorasertib]
AUC(0-t) ([1]; 440 mg): 13500 ± 7520 ng·h/mL | half-life ([1]; day 1, N=7): 14.9 ± 3.2 h | half-life ([1]; day 15, N=7): 15.3 ± 5.1 h | AUC(0-inf) ([1]; 540 mg): 6010 ± 1230 ng·h/mL | AUC(0-t) ([1]; 540 mg, AUC0–24, arm A, oral once weekly, first dose, N=3, mean ± SD): 5800 ± 1080 ng·h/mL | AUC(0-inf) ([1]; 640 mg): 20300 ± 15000 ng·h/mL | AUC(0-t) ([1]; 640 mg, AUC0–24, arm A, oral once weekly, first dose, N=6, mean ± SD): 19700 ± 14800 ng·h/mL | AUC(0-inf) ([1]; 690 mg): 8460 ng·h/mL | renal excretion of ilorasertib as the parent drug ([1]; in vivo): negligible | dose proportionality of Cmax and AUC∞ ([1]; oral, 80- to 690-mg dose range): generally dose proportional | patients reporting grade 3 or 4 adverse events ([2]; 42 of 52 patients): 80.8% | patients reporting at least 1 treatment-emergent adverse event ([2]; 51 of 52 patients): 98.1% | grade 3/4 adverse event: anemia ([2]; 52 patients, all arms): 13.5% | grade 3/4 adverse event: hypertension ([2]; 52 patients, all arms): 28.8% | grade 3/4 adverse event: hypokalemia ([2]; 52 patients, all arms): 15.4% | grade 3/4 adverse event: hypophosphatemia ([2]; 52 patients, all arms): 11.5% | grade 3 or 4 adverse events related to ilorasertib: hypertension ([2]; 52 patients, all arms): 17.3% | grade 3 or 4 adverse events related to ilorasertib: pancreatitis ([2]; 52 patients, all arms): 3.8% | grade 3 or 4 adverse events related to ilorasertib: proteinuria ([2]; 52 patients, all arms): 3.8% | Treatment-emergent adverse events, any grade: Anemia ([2]; all arms, N=52): 7 (13.5) n (%) | Treatment-emergent adverse events, any grade: Any event ([2]; all arms, N=52): 51 (98.1) n (%) | Treatment-emergent adverse events, any grade: Arthralgia ([2]; all arms, N=52): 8 (15.4) n (%) | Treatment-emergent adverse events, any grade: Bone pain ([2]; all arms, N=52): 8 (15.4) n (%) | Treatment-emergent adverse events, any grade: Decreased appetite ([2]; all arms, N=52): 8 (15.4 n (%) | Treatment-emergent adverse events, any grade: Diarrhea ([2]; all arms, N=52): 23 (44.2) n (%) | Treatment-emergent adverse events, any grade: Epistaxis ([2]; all arms, N=52): 7 (13.5) n (%) | Treatment-emergent adverse events, any grade: Fatigue ([2]; all arms, N=52): 11 (21.2) n (%) | Treatment-emergent adverse events, any grade: Headache ([2]; all arms, N=52): 8 (15.4) n (%) | Treatment-emergent adverse events, any grade: Hypertension ([2]; all arms, N=52): 17 (32.7) n (%) | Treatment-emergent adverse events, any grade: Hypokalemia ([2]; all arms, N=52): 18 (34.6) n (%) | Treatment-emergent adverse events, any grade: Hypomagnesemia ([2]; all arms, N=52): 10 (19.2) n (%) | Treatment-emergent adverse events, any grade: Hypophosphatemia ([2]; all arms, N=52): 9 (17.3) n (%) | Treatment-emergent adverse events, any grade: Nausea ([2]; all arms, N=52): 23 (44.2) n (%) | Treatment-emergent adverse events, any grade: Peripheral edema ([2]; all arms, N=52): 11 (21.2) n (%) | Treatment-emergent adverse events, any grade: Proteinuria ([2]; all arms, N=52): 19 (36.5) n (%) | Treatment-emergent adverse events, any grade: Pyrexia ([2]; all arms, N=52): 8 (15.4) n (%) | Treatment-emergent adverse events, any grade: Vomiting ([2]; all arms, N=52): 10 (19.2) n (%) | Treatment-emergent adverse events, grade 3/4: Acute renal failure ([2]; all arms, N=52): 3 (5.8) n (%) | Treatment-emergent adverse events, grade 3/4: Anemia ([2]; all arms, N=52): 7 (13.5) n (%) | Treatment-emergent adverse events, grade 3/4: Any grade 3/4 event ([2]; all arms, N=52): 42 (80.8) n (%) | Treatment-emergent adverse events, grade 3/4: Bacteremia ([2]; all arms, N=52): 3 (5.8) n (%) | Treatment-emergent adverse events, grade 3/4: Febrile neutropenia ([2]; all arms, N=52): 4 (7.7) n (%) | Treatment-emergent adverse events, grade 3/4: Fungal pneumonia ([2]; all arms, N=52): 4 (7.7) n (%) | Treatment-emergent adverse events, grade 3/4: Hypertension ([2]; all arms, N=52): 15 (28.8) n (%) | Treatment-emergent adverse events, grade 3/4: Hypokalemia ([2]; all arms, N=52): 8 (15.4) n (%) | Treatment-emergent adverse events, grade 3/4: Hypophosphatemia ([2]; all arms, N=52): 6 (11.5) n (%) | Treatment-emergent adverse events, grade 3/4: Hypotension ([2]; all arms, N=52): 3 (5.8) n (%) | Treatment-emergent adverse events, grade 3/4: Pneumonia ([2]; all arms, N=52): 4 (7.7) n (%) | Treatment-emergent adverse events, grade 3/4: Proteinuria ([2]; all arms, N=52): 4 (7.7) n (%) | Treatment-emergent adverse events, grade 3/4: Sepsis ([2]; all arms, N=52): 3 (5.8) n (%) | DLTs ([2]; arm A, PO once weekly monotherapy, 640 mg, 6 patients): Grade 3 pancreatitis ^a | recommended phase 2 dose (RPTD) ([2]; arm A, oral monotherapy once weekly): 540 mg | DLTs ([2]; arm B, 320 or 480 mg twice weekly): No DLTs | recommended phase 2 dose (RPTD) ([2]; arm B, oral monotherapy twice weekly): 480 mg | DLTs ([2]; arm D, IV once weekly, 32 mg): No DLTs | association between ilorasertib dose and cell cycle arrest [3]: No association | increase in the number of cells with 4N DNA and polyploidy ([3]; 9 patients with sufficient cycling cells at baseline): ≥ 2 fold | increase in PlGF ([4]; after the first dose, dose range 10 to 690 mg): ≥ 2 fold | relationship between dose and the magnitude of change in PlGF [4]: no apparent relationship | patients with a best response of stable disease ([5]; 52 patients): Twelve | patients with an objective response ([5]; AML patients, among 52 patients): 3 | patients with CR with incomplete blood count recovery (CRi) ([5]; AML, arm A, 640 mg, end of cycle 1): 1 | patients with complete response (CR) ([5]; AML, arm A, 690 mg, end of cycle 8): 1 | patients with partial response ([5]; AML, arm B, 480 mg, end of cycle 2): 1
